Reference: paper PMC11740949 (Bioconjugate Chemistry, 2024)

Target: T1, recombinant murine FAP (Mus musculus, UniProt P97321)
T1 sequence (P97321 1-761): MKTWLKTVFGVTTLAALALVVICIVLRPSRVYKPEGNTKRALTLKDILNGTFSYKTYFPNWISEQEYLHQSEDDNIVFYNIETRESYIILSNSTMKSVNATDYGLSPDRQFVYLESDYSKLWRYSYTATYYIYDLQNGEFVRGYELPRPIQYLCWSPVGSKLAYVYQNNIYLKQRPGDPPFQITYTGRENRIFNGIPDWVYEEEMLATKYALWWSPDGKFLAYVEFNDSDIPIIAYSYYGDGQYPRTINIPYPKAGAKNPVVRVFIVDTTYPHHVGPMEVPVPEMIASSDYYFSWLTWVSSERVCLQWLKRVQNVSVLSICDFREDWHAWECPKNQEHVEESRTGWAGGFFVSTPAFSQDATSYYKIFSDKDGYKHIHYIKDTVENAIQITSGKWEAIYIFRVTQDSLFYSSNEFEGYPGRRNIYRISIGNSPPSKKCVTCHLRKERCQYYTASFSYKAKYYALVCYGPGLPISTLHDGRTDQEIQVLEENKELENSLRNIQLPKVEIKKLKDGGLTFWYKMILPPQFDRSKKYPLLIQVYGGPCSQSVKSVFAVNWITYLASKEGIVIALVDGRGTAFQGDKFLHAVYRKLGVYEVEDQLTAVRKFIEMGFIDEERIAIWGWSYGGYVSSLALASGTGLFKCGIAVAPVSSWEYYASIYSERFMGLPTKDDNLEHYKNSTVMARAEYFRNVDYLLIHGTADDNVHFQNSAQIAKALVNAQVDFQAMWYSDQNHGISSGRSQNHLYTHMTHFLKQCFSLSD
Experiment: FAP inhibition assay with fluorogenic substrate Z-Gly-Pro-AMC
Assay type: biochemical
Conditions: three-parameter fit
How it was run: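 Recombinant mouse FAP at 0.01 μg/100 μL in 50 mM Tris, 1.0 M NaCl, 0.1% BSA (w/v), pH 7.5. Test compound was serially diluted 1:5 (10 pM–10 μM) and preincubated with the enzyme for 30 min at 37 °C. Z-Gly-Pro-AMC was then added (10 μL of a 100 μM solution) for 60 min at 37 °C, and fluorescence was read at Ex 380/Em 460. Activity was scaled to no-inhibitor and no-enzyme wells, and IC50 came from a three-parameter inhibitor-vs-response fit.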

IC50: 0.59 nM
Compound: N#C[C@@H]1CC(F)(F)CN1C(=O)CNC(=O)c1ccnc2ccc(OCCCN3CCN(C(=O)CN4CCN(CC(=O)O)CCN(CC(=O)O)CCN(CC(=O)O)CC4)CC3)cc12 [FAPi-4]
